Experimental data published in ChEMBL document CHEMBL4665726, “Development of a selective HDAC inhibitor aimed at reactivating the HIV latent reservoir” (Bioorg Med Chem Lett, 2020).

Key:
[1] = molecular target: Histone deacetylase 1 (Homo sapiens, UniProt Q13547); assay: Inhibition of HDAC1 (unknown origin)
[2] = molecular target: Histone deacetylase 2 (Homo sapiens, UniProt Q92769); assay: Inhibition of HDAC2 (unknown origin)
[3] = molecular target: T1, Histone deacetylase 8 (Homo sapiens, UniProt Q9BY41); assay: Inhibition of HDAC8 (unknown origin)
T1 sequence (Q9BY41 whole entry): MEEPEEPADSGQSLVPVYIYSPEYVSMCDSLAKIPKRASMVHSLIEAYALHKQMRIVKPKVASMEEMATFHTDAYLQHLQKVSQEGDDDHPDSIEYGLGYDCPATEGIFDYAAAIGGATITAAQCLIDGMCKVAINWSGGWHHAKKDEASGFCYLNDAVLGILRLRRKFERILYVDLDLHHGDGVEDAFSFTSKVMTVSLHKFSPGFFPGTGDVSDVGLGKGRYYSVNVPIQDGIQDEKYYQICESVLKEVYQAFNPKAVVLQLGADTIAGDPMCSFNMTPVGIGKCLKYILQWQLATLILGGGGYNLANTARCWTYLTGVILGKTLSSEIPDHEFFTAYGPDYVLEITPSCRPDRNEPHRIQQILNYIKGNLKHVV

[4] = molecular target: T2, Class 1 histone deacetylase (Homo sapiens, UniProt Q13547+O15379+Q92769+Q9BY41); assay: Inhibition of Class 1 HDAC in VSV-G-pseudotyped HIV infected human 2C4 cell Jurkat model assessed as reactivation of HIV latency in presence of 5% NHS by fluorescent reporter gene assay
Procedure, shortened: (§1)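 Latently infected Jurkat 2C4 cells (HIV latency model) were tested for reactivation of silenced provirus in parallel at two normal human serum levels: 0.1% and 5%. The paired runs gauge the potency shift from plasma protein binding.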

[5] = molecular target: T2, Class 1 histone deacetylase; assay: Inhibition of Class 1 HDAC in VSV-G-pseudotyped HIV infected human 2C4 cell Jurkat model assessed as reactivation of HIV latency in presence of 0.1% NHS by fluorescent reporter gene assay; procedure, shortened: as §1
[6] = molecular target: T3, Protein deacetylase HDAC6 (Homo sapiens, UniProt Q9UBN7); assay: Inhibition of HDAC6 (unknown origin)
T3 sequence (Q9UBN7 whole entry): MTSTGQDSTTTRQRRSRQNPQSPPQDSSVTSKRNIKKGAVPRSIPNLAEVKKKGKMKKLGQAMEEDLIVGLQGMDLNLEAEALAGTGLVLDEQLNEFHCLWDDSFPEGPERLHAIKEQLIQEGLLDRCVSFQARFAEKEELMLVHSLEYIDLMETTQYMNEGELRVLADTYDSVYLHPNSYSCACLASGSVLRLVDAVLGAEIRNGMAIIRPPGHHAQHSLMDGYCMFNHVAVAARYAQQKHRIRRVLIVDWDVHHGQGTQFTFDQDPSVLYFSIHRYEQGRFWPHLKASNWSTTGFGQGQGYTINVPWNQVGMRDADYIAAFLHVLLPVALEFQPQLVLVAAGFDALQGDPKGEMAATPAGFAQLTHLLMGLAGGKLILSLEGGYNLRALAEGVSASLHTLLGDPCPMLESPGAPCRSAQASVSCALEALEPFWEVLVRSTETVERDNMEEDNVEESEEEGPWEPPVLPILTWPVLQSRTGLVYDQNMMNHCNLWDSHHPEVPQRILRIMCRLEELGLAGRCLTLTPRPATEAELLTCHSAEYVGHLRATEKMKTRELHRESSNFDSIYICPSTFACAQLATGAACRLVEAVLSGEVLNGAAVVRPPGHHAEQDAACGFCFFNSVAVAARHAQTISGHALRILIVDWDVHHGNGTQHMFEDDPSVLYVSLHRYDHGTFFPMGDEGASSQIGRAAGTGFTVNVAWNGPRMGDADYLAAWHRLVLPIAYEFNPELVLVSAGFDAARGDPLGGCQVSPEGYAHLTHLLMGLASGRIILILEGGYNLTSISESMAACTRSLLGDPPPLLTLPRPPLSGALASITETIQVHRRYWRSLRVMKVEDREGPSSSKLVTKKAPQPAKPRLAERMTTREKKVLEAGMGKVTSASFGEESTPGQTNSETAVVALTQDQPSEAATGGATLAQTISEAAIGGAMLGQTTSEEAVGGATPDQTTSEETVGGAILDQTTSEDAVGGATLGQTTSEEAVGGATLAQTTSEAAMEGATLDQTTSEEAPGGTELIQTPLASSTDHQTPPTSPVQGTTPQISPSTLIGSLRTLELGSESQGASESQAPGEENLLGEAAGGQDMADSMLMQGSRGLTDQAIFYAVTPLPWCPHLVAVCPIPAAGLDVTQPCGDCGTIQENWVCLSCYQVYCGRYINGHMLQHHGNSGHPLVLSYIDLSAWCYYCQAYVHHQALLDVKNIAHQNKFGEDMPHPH

[7] = molecular target: Histone deacetylase 3 (Homo sapiens, UniProt O15379); assay: Inhibition of HDAC3 (unknown origin)
Sequence of Histone deacetylase 3 (O15379 whole entry): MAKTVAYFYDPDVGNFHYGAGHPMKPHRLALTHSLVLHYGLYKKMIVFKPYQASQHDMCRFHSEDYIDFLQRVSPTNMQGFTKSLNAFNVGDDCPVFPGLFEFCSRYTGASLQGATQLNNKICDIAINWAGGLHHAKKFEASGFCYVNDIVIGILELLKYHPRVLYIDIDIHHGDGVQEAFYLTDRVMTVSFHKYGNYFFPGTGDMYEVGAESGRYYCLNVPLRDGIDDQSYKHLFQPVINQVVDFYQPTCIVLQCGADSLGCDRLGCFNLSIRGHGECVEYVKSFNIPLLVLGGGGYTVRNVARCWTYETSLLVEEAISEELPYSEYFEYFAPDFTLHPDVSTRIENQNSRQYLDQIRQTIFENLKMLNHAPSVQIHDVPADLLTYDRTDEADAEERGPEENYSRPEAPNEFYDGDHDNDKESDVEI

Sequence of Histone deacetylase 2 (Q92769 whole entry): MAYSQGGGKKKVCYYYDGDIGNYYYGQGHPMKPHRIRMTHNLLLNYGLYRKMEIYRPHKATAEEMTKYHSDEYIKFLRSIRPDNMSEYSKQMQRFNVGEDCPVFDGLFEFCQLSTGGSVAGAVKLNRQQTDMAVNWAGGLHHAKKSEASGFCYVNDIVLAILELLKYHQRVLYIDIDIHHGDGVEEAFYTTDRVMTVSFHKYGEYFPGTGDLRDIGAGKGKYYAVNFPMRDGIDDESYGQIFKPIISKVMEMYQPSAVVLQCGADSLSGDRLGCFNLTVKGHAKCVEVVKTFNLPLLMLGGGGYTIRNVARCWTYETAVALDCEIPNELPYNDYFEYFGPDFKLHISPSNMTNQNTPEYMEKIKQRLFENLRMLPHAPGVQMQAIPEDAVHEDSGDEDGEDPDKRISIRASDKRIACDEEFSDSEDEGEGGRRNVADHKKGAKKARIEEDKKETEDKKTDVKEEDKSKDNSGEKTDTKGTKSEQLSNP
Sequence of Histone deacetylase 1 (Q13547 whole entry): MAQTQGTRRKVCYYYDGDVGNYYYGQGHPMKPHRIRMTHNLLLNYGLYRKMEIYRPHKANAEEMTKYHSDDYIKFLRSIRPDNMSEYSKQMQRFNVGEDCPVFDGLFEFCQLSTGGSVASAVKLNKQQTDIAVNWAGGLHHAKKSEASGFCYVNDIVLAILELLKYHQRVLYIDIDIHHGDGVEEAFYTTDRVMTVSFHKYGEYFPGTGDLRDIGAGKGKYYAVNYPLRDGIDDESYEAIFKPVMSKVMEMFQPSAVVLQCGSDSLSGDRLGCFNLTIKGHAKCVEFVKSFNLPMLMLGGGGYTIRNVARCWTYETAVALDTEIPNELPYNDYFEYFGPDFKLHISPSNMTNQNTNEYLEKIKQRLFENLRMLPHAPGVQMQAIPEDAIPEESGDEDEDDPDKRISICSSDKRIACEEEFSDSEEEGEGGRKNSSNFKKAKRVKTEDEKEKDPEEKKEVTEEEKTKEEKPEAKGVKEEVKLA

Compound	IC50 [1]	IC50 [2]	IC50 [3]	EC50 [4]	EC50 [5]	IC50 [6]	IC50 [7]
CCC(=O)CCCCC[C@H](NC(=O)C1CN(C)C1)c1[nH]c(-c2ccc(F)cc2)nc1C(N)=O	0.0035 µM	0.0344 µM	5.38 µM	0.643 µM	0.775 µM	15.9 µM	0.0036 µM
CCC(=O)CCCCC[C@H](NC(=O)[C@H]1CC12CCN(C)CC2)c1[nH]c(-c2ccc(-c3cccnc3)cc2)nc1C#N	0.0002 µM	0.0017 µM	12.6 µM	0.055 µM	0.077 µM	9.47 µM	0.0003 µM
CCC(=O)CCCCC[C@H](NC(=O)[C@H]1CC12CCN(C)CC2)c1[nH]c(-c2ccc(F)cc2F)nc1C#N	0.0352 µM	0.155 µM	20.7 µM	1.26 µM	1.233 µM	14.8 µM	0.0189 µM
CCC(=O)CCCCCC(NC(=O)c1cncs1)c1[nH]c(-c2ccccc2)nc1C(=O)NC (configuration not stated)	0.0276 µM	0.0914 µM	7.47 µM	1.804 µM	0.57 µM	29.2 µM	0.0047 µM
CCC(=O)CCCCC[C@H](NC(=O)c1ccon1)c1[nH]c(-c2ccc(F)cc2)nc1C#N	0.0356 µM	0.164 µM	16.2 µM	2.726 µM	0.558 µM	> 45 µM	0.0121 µM
CCC(=O)CCCCC[C@H](NC(=O)[C@H]1CC12CCN(CC)CC2)c1[nH]c(-c2ccc(F)cc2)nc1C(N)=O	0.0004 µM	0.005 µM	6.36 µM	0.165 µM	0.193 µM	17.5 µM	0.0007 µM
CCC(=O)CCCCC[C@H](NC(=O)C12CCN(CC1)CC2)c1[nH]c(-c2ccc(F)cc2)nc1C#N	0.0062 µM	0.0269 µM	6.93 µM	2.207 µM	1.731 µM	> 45 µM	0.0024 µM
CCC(=O)CCCCC[C@H](NC(=O)[C@H]1CC12CCN(C)CC2)c1[nH]c(-c2ccccc2F)nc1C#N	0.017 µM	0.096 µM	39.6 µM	1.162 µM	0.566 µM	22.5 µM	0.0107 µM
CCC(=O)CCCCC[C@H](NC(=O)c1cncs1)c1[nH]c(-c2ccc(F)cc2)nc1C#N	0.0106 µM	0.0513 µM	12.3 µM	1.111 µM	0.254 µM	> 45 µM	0.0031 µM
CCC(=O)CCCCC[C@H](NC(=O)C1CN(C)C1)c1[nH]c(-c2ccc(F)cc2)nc1C#N	0.0259 µM	0.117 µM	19.7 µM	2.071 µM	1.564 µM	36.9 µM	0.0138 µM
CCC(=O)CCCCC[C@H](NC(=O)[C@H]1CC12CCN(C)CC2)c1[nH]c(-c2ccc(C(F)(F)F)cc2)nc1C#N	0.0037 µM	0.0156 µM	19.2 µM	0.175 µM	0.107 µM	8.25 µM	0.0019 µM
CCC(=O)CCCCCC(NC(=O)c1cncs1)c1[nH]c(-c2ccccc2)nc1C(=O)N1CCOCC1 (configuration not stated)	0.0436 µM	0.159 µM	16.8 µM	3.771 µM	2.729 µM	19 µM	0.0191 µM
CCC(=O)CCCCCC(NC(=O)c1cncs1)c1[nH]c(-c2ccccc2)nc1C(N)=O (configuration not stated)	0.0072 µM	0.0267 µM	4.7 µM	0.537 µM	0.154 µM	16.4 µM	–
CCC(=O)CCCCCC(NC(=O)c1cncs1)c1[nH]c(-c2ccccc2)nc1C(=O)NCCN(C)C (configuration not stated)	0.0135 µM	0.0531 µM	5.34 µM	0.853 µM	1.142 µM	> 45 µM	0.0045 µM
